MC4R antag cAMP: antagonists of human melanocortin 4 receptor (MC4R); MC4R-expressing cells, MTII-stimulated cAMP, LANCE TR-FRET; 0.48% of 360,000 active; inhibition, % at 6.5 µM; P32245;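 active = inhibition above its plate's cutoff, the mean of tested wells on that plate plus 3 SD, cut at about 29% in these data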;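 also: 0% = Melanotan II alone and 100% = Melanotan II plus saturating MCL0020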
Target sequence (P32245 whole entry, looked up): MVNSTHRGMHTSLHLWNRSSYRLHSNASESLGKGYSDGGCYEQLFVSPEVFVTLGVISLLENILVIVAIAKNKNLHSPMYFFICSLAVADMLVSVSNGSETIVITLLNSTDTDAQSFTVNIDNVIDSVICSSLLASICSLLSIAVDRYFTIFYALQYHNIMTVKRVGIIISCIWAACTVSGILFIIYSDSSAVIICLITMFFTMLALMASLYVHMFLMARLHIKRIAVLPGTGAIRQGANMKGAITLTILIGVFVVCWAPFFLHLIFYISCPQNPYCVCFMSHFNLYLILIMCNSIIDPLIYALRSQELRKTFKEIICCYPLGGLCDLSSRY
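Test system: U2OS cells stably expressing human melanocortin 4 receptor (MC4R); also added: Melanotan II challenge; compound: 6.5 µM single dose; timing: 30-min compound preincubation, 1-h Melanotan II challenge, 1-h detection, room temperature; signal: Eu-cAMP/anti-cAMP TR-FRET, emission 671 nm; repeats: one well per compound, no replicates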
PfGluPho inh: PfG6PD (Plasmodium falciparum) enzyme inhibition; inhibition, % at 20 µM; PfGluPho enzyme, NADPH resazurin-diaphorase fluorescence; 0.78% of 350,000 active;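 active = inhibition reaching at least a set limit at 20 µM in the primary screen, cut at about 59% in these data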;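 also: 0% = DMSO wells with substrate and 100% = DMSO wells lacking glucose-6-phosphate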
MC4R ag barr: agonists of human melanocortin 4 receptor (MC4R) beta-arrestin | U2OS MC4R beta-arrestin complementation, luminescence; percent of melanotan II response, DMSO zero | 0.98% of 360,000 active | activation, % at 8.9 µM;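 active = activation above a per-plate cutoff, the mean activation of sample wells on that plate plus 3 SD, cut at about 8% in these data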
ABHD5 PLIN5 PPI: blocks binding of human ABHD5 to perilipin-5; inhibition, % at 4 µM; Split G. princeps luciferase complementation, luminescence, 4 h; AID 602281; 0.78% of 360,000 active;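 active = inhibition above the mean inhibition across every tested compound plus 3 SD, cut at about 22% in these data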;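 also: 0% = DMSO only wells and the 100% control is not disclosed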
Beta2AR agonist: activates human beta-2 adrenergic receptor causing internalization; response, % (concentration not given with the values); 0.43% of 340,000 active; Am2.2-beta2AR cells, FAP receptor internalization, flow cytometry; P07550;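 active = response above a set limit, near 3 SD of response in nonfluorescent compounds, cut at about 42% in these data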
U2OS cAMP counter: U2OS forskolin cAMP inhibition counter-screen | shares compounds with MC4R antag cAMP | parental U2OS, LANCE TR-FRET | inhibition, % at 6.5 µM | 26% of 1,600 active | AID 602193;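 active = mean inhibition over triplicates above the low-control well mean plus 3 SD, set per campaign, cut at about 13% in these data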;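 also: signal is single emission at 671 nm which falls as cellular cAMP rises; 0% = forskolin-stimulated wells and 100% = buffer without forskolin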
MC4R antag conf: human MC4R cAMP antagonism confirmation; MC4R-expressing cells, MTII-stimulated cAMP, TR-FRET; 27% of 1,600 active; inhibition, % at 6.5 µM; shares compounds with MC4R antag cAMP; in the data active = inhibition above about 29%;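 also: 0% = agonist stimulated wells alone and 100% = agonist stimulated wells plus saturating reference antagonist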
Numbers without * were called inactive. A selection: hits, their analogues and other compounds. The true share with any hit is near 3%.

For O=C(CCNC(=O)c1ccc(Cl)cc1)Nc1ccc(S(=O)(=O)N2CCCCC2)cc1 the results were MC4R antag cAMP 1, PfGluPho inh 3, MC4R ag barr -5, ABHD5 PLIN5 PPI -1 and Beta2AR agonist -15.
O=C(N/N=C/c1ccc(O)cc1O)/C(=C/c1ccccc1)CCO was read as MC4R antag cAMP -5, PfGluPho inh -27, MC4R ag barr -2, ABHD5 PLIN5 PPI 0 and Beta2AR agonist -6.
For COc1cc(OC)cc(C(=O)Nc2cc(NC(=O)c3ccco3)ccc2OC)c1 the results were MC4R antag cAMP -6, PfGluPho inh -9, MC4R ag barr 2, ABHD5 PLIN5 PPI -2 and Beta2AR agonist -2.
COC(=O)C(Cc1ccc(O)cc1)NC(=O)C1CCN(S(=O)(=O)c2ccc(C)cc2)CC1 (configuration not stated) was read as MC4R antag cAMP 30*, PfGluPho inh -14, MC4R ag barr -1, ABHD5 PLIN5 PPI -6, Beta2AR agonist 13, U2OS cAMP counter 18* and MC4R antag conf 31*.
Screening N#CCCN(C(=O)COC(=O)CCc1c[nH]c2ccccc12)c1ccc(F)cc1 returned MC4R antag cAMP 4, PfGluPho inh 2, MC4R ag barr 0, ABHD5 PLIN5 PPI 2 and Beta2AR agonist -4.
COc1ccc(CN2CCN(C(=O)c3cccnc3)CC2)cc1Br was read as MC4R antag cAMP 9, PfGluPho inh 1, MC4R ag barr -2, ABHD5 PLIN5 PPI 1 and Beta2AR agonist -1.
COc1ccc(-c2c(NC(=O)c3ccco3)oc3c(C)cccc3c2=O)cc1OC was read as MC4R antag cAMP 6, PfGluPho inh -6, MC4R ag barr -1, ABHD5 PLIN5 PPI 0 and Beta2AR agonist -6.
For COc1ccc(OC)c(Nc2cc(C)c3ccccc3n2)c1 the results were MC4R antag cAMP -4, PfGluPho inh 15, MC4R ag barr 1, ABHD5 PLIN5 PPI 0 and Beta2AR agonist -5.
CC(C)CNC(=O)c1cccc(NC(=O)c2ccc(Cl)c([N+](=O)[O-])c2)c1 was read as MC4R antag cAMP 32*, PfGluPho inh 11, MC4R ag barr 2, ABHD5 PLIN5 PPI -5, Beta2AR agonist 1, U2OS cAMP counter 11 and MC4R antag conf 15.
For CC1(C)Cc2c(c(N3CCOCC3)nc3sc4c(NCC5CCCO5)nnnc4c23)CS1 (configuration not stated) the results were MC4R antag cAMP 31*, PfGluPho inh 52, MC4R ag barr 1, ABHD5 PLIN5 PPI 4, Beta2AR agonist 2, U2OS cAMP counter 0 and MC4R antag conf -1.
O=C(O)c1ccc(NC(=O)c2cccc(S(=O)(=O)Nc3ccc(C(=O)O)cc3)c2)cc1 was read as MC4R antag cAMP 7, PfGluPho inh -9, MC4R ag barr -1, ABHD5 PLIN5 PPI 1 and Beta2AR agonist 5.
`O=C(CCl)NNC(=O)c1c(O)c2ccccc2[nH]c1=O` gave MC4R antag cAMP 31*, PfGluPho inh -3, MC4R ag barr 0, ABHD5 PLIN5 PPI 3, Beta2AR agonist 1, U2OS cAMP counter -1 and MC4R antag conf -3.
CCOC(=O)CCC(=O)Nc1ccc(S(=O)(=O)N2CCc3ccccc32)cc1 was read as MC4R antag cAMP 32*, PfGluPho inh -1, MC4R ag barr 0, ABHD5 PLIN5 PPI -4, Beta2AR agonist 4, U2OS cAMP counter 9 and MC4R antag conf 23.
Screening CC(C)C(NC(=O)c1c(F)cccc1F)C(=O)NCc1ccc(S(=O)(=O)N2CCOCC2)cc1 (configuration not stated) returned MC4R antag cAMP 10, PfGluPho inh -8, MC4R ag barr -2, ABHD5 PLIN5 PPI -6 and Beta2AR agonist -3.
Screening S=c1[nH]nc(-c2cccnc2)o1 returned MC4R antag cAMP 13, PfGluPho inh -2, MC4R ag barr -1, ABHD5 PLIN5 PPI 12 and Beta2AR agonist 2.
`CC(=O)c1cccc(NC(=O)/C(=C\c2ccco2)NC(=O)c2cccs2)c1` gave MC4R antag cAMP 0, PfGluPho inh 1, MC4R ag barr 2, ABHD5 PLIN5 PPI 6 and Beta2AR agonist -7.
`Cc1ccc(C2(C)NC(=O)N(CC(=O)NNC(=O)c3cc(C)oc3C)C2=O)cc1` (configuration not stated) gave MC4R antag cAMP 11, PfGluPho inh -24, MC4R ag barr -1, ABHD5 PLIN5 PPI 4 and Beta2AR agonist 0.
`CCC(C)N1CC(=O)N2C(c3ccc(OC)cc3OC)c3[nH]c4ccccc4c3C[C@H]2C1=O` (some centres not stated) gave MC4R antag cAMP 13, PfGluPho inh -1, MC4R ag barr -1, ABHD5 PLIN5 PPI -1 and Beta2AR agonist 3.
For COc1ccccc1CN(C)C(=O)C(NC(=O)Cc1cccc2ccccc12)C(C)C (configuration not stated) the results were MC4R antag cAMP 36*, PfGluPho inh 8, MC4R ag barr 1, ABHD5 PLIN5 PPI -5, Beta2AR agonist 1, U2OS cAMP counter -9 and MC4R antag conf -1.
For NS(=O)(=O)c1ccc(NC(=O)COC(=O)c2ncc(Cl)c(Cl)c2Cl)cc1 the results were MC4R antag cAMP 32*, PfGluPho inh 4, MC4R ag barr -1, ABHD5 PLIN5 PPI 7, Beta2AR agonist 2, U2OS cAMP counter 13 and MC4R antag conf 29*.
For O=C(Nc1nnc(-c2ccccc2)s1)c1ccccc1O the results were MC4R antag cAMP 31*, PfGluPho inh 42, MC4R ag barr 1, ABHD5 PLIN5 PPI -8, Beta2AR agonist 14, U2OS cAMP counter 0 and MC4R antag conf -2.
For O=S(=O)(c1ccc(F)cc1)N1CCN(c2nc(-c3cccnc3)nc3ccccc23)CC1 the results were MC4R antag cAMP 30*, PfGluPho inh -12, MC4R ag barr 4, ABHD5 PLIN5 PPI 2, Beta2AR agonist 18, U2OS cAMP counter 6 and MC4R antag conf 23.
`COc1cccc(Nc2nc(-c3cccs3)nc3ccccc23)c1` gave MC4R antag cAMP 32*, PfGluPho inh 24, MC4R ag barr -1, ABHD5 PLIN5 PPI 0, Beta2AR agonist -2, U2OS cAMP counter 8 and MC4R antag conf 17.
Cc1ccc2oc(-c3cccc(N)c3)nc2c1 was read as MC4R antag cAMP 9, PfGluPho inh 26, MC4R ag barr -4, ABHD5 PLIN5 PPI 1 and Beta2AR agonist 0.
For CCOC(=O)c1cc(-c2ccccc2)sc1NC(=O)C(C)OC(=O)c1cccnc1OCC (configuration not stated) the results were MC4R antag cAMP 5, PfGluPho inh 1, MC4R ag barr 3, ABHD5 PLIN5 PPI -3 and Beta2AR agonist 0.
